In ChEMBL document CHEMBL5346864, “Identification of L. infantum trypanothione synthetase inhibitors with leishmanicidal activity from a (non-biased) in-house chemical library” (Eur J Med Chem, 2022):
Active and inactive are the calls of the source. The calls are words filed in the database; no cut-off is given here.

Legend:
Leishmania infantum [1] = test: Induction of mitochondrial inner membrane depolarization in Leishmania infantum axenic amastigotes at 5 uM incubated for 2 hrs by TMRM-derived flow cytometry
Leishmania infantum [2] = test: Anti-leishmanial activity against GFP-expressing Leishmania infantum axenic amastigotes infected in human THP-1 cells assessed as reduction in live intracellular GFP+ amastigotes measured after 72 hrs by fluorescence based analysis; assay type: functional, organism-based; details: THP-1, 72 h
Method in brief: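 THP-1 monocytes differentiated 24 h with 100 ng/mL PMA, infected 24 h with GFP-expressing L. infantum axenic amastigotes (5 × 10^6/mL), non-internalized parasites removed by washes and a 24 h horse-serum challenge. Treatment for 72 h at 37 °C in RPMI with 10% horse serum. SDS lysis; live (propidium iodide-negative) GFP+ amastigotes counted by flow cytometry, normalized to vehicle, EC50 by two-parameter fit; three independent experiments.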

[3] = Inhibition of N-terminal His6-tagged recombinant Leishmania infantum promastigotes (MCAN/ES/89/IPZ229/1/89) TryS expressed in Escherichia coli BL21(DE3) Rossetta by BIOMOL Green reagent based assay
Method in brief: (§1)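 Recombinant His-LiTryS at 25 nM final, 100 mM HEPES pH 8, 0.5 mM EDTA, 10 mM MgCl2, 100 µM DTT, 2% DMSO, 37 °C, 30 min. Saturating substrates: 150 µM ATP, 100 µM GSH, 2 mM Spd or 500 µM GspdSH. […] Phosphate via BIOMOL Green, A650; 6-point curves, triplicate, three experiments.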

Leishmania infantum [4] = test: Increase in the intracellular superoxide radical concentration in Leishmania infantum axenic amastigotes at 1 uM incubated for 2 hrs by DHE-derived flow cytometry; assay type: functional, cell-based
[5] = Cytotoxicity against human HepG2 cells assessed as reduction in cell proliferation measured after 72 hrs by crystal violet staining based analysis; assay type: toxicity
Leishmania infantum [6] = test: Leishmanicidal activity against Leishmania infantum axenic amastigotes (MCAN/ES/89/IPZ229/1/89) assessed as inhibition of parasite proliferation measured after 24 hrs by resazurin dye based fluorescence analysis; assay type: functional, organism-based; details: MCAN/ES/89/IPZ229/1/89, 24 h
Method in brief: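 L. infantum MCAN/ES/89/IPZ229/1/89 axenic amastigotes (M199-based medium, pH 5.4, 37 °C) from log cultures seeded at 10^6/mL and treated 24 h at 37 °C. Resazurin added for a further 24 h; fluorescence read at ex 560/em 590 nm, normalized to vehicle, EC50 from two-parameter fit; triplicate in three independent experiments.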

[7] = Selectivity index, ratio of CC50 for cytotoxicity against human HepG2 cells to EC50 for Anti-Leishmanial activity against GFP-expressing Leishmania infantum axenic amastigotes infected in human THP-1 cells; assay type: toxicity, cell-based; details: read-out: Ratio CC50/EC50
Leishmania infantum [8] = test: Induction of plasma membrane depolarization in Leishmania infantum axenic amastigotes at 1 uM incubated for 2 hrs by DiBAC4(3)-derived flow cytometry
[9] = (§2) Inhibition of N-terminal His6-tagged recombinant Leishmania infantum promastigotes (MCAN/ES/89/IPZ229/1/89) TryS expressed in Escherichia coli BL21(DE3) Rossetta using saturating concentrations of ATP and GSH and Km concentration of GspdSH as substrate measured after 30 mins by BIOMOL Green reagent based assay
[10] = as §2, with “Spd” for “GspdSH”
[11] = Inhibition of N-terminal His6-tagged recombinant Leishmania infantum promastigotes (MCAN/ES/89/IPZ229/1/89) TryS expressed in Escherichia coli BL21(DE3) Rossetta using saturating concentrations of ATP, GSH and Spd as substrate measured after 30 mins by BIOMOL Green reagent based assay; method in brief: as §1
[12] = as §2, with “GSH” for “ATP”, “Spd” for “GSH”, “ATP” for “GspdSH”
[13] = Inhibition of N-terminal His6-tagged recombinant Leishmania infantum promastigotes (MCAN/ES/89/IPZ229/1/89) TryS expressed in Escherichia coli BL21(DE3) Rossetta using saturating concentrations of ATP, GSH and GspdSH as substrate measured after 30 mins by BIOMOL Green reagent based assay; method in brief: as §1
[14] = as §2, with “Spd” for “GSH”, “GSH” for “GspdSH”
[15] = (§3) Competitive inhibition of N-terminal His6-tagged recombinant Leishmania infantum promastigotes (MCAN/ES/89/IPZ229/1/89) TryS expressed in Escherichia coli BL21(DE3) Rossetta with fixed concentration of Spd and GSH and varying concentrations of ATP as substrate measured after 30 mins by Lineweaver-Burk double-reciprocal plot analysis
Method in brief: (§4)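 Recombinant His-tagged LiTryS (62.5 nM added to start) in 100 mM HEPES pH 8, 50 µL, 37 °C, 30 min; phosphate read with BIOMOL Green at 650 nm. Four inhibitor concentrations crossed with four varied substrate levels, no enzyme preincubation. […] Lineweaver-Burk analysis, three experiments.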

[16] = as §3, with “ATP” for “Spd”, “GspdSH” for “ATP”; method in brief: as §4
[17] = as §3, with “Mixed” for “Competitive”, “ATP” for “Spd”, “GspdSH” for “ATP”; method in brief: as §4

| SMILES | Activity (Leishmania infantum [1]) | EC50 (Leishmania infantum [2]) [µM] | IC50 [3] [µM] | Activity (Leishmania infantum [4]) | CC50 at 72 h [5] [µM] | EC50 (Leishmania infantum [6]) [µM] | selectivity ratio [7] | Activity (Leishmania infantum [8]) | IC50 [9] [µM] | IC50 [10] [µM] | IC50 [11] [µM] | IC50 [12] [µM] | IC50 [13] [µM] | IC50 [14] [µM] | Ki [15] [µM] | Ki [16] [µM] | Ki [17] [µM] |
| --- | --- | --- | --- | --- | --- | --- | --- | --- | --- | --- | --- | --- | --- | --- | --- | --- | --- |
| CCCCCCCCCCCCCCCCOP(=O)([O-])OCC[N+](C)(C)C [MILTEFOSINE] | Active | 0.7 | 45.6 | Active | > 75 | 0.5 | > 107 | Active | – | – | – | – | – | – | – | – | – |
| CCCCCCCCCCCCCCOc1ccc(C[N+](C)(C)C2CCCC2)cc1OC | Active | 0.6 | – | Active | 21.3 | 0.4 | 35.5 | Active | 3.8 | 5.5 | 7.9 | 7.3 | 7.1 | 7.8 | – | – | – |
| CCCCCCCCCCCCCCCOc1cc(C[N+](C)(C)C2CCCC2)ccc1OCCCCCCCCCCCCCC | – | – | – | – | – | > 75 | – | – | 6 | 8.4 | 9.8 | 8.9 | 7.5 | 8.7 | – | – | – |
| NCCCCc1cn(-c2ccc(-c3nc(-c4ccc(Oc5ccccc5)cc4)c(-c4ccccc4)s3)c(OCCN3CCNC3=O)c2)nn1 | – | 13.5 | – | – | 15.9 | 21.5 | 1.2 | – | 10.7 | 10.9 | 14.8 | 8.7 | 16.2 | 14.2 | 5.4 | 3.9 | – |
| O=C(O[C@@H]1OC[C@@H](OC(=O)c2ccc(O)c(O)c2O)[C@@H](OC(=O)c2ccc(O)c(O)c2O)[C@H]1OC(=O)c1ccc(O)c(O)c1O)c1ccc(O)c(O)c1O | – | – | – | – | – | 47.6 | – | – | 5.1 | 4.7 | 5.4 | 7.1 | 5.9 | 6.7 | – | – | – |
| CCCCCCCCCCCC(=O)NC(COC(=O)c1ccc(OCCN)c(OCCN)c1)COC(=O)c1cc(OCCN)c(OCCN)c(OCCN)c1 (stereo unspecified) | – | 17.9 | – | – | > 75 | 7.3 | > 4.2 | – | 4.9 | 9.9 | 14.8 | 13.4 | 7.2 | 14.6 | – | 2.6 | – |
| O=C(OC[C@H]1O[C@H](O[C@H]2O[C@H](COC(=O)c3cc(O)c(O)c(O)c3)[C@@H](OC(=O)c3cc(O)c(O)c(O)c3)[C@H](OC(=O)c3cc(O)c(O)c(O)c3)[C@H]2OC(=O)c2cc(O)c(O)c(O)c2)[C@H](OC(=O)c2cc(O)c(O)c(O)c2)[C@@H](OC(=O)c2cc(O)c(O)c(O)c2)[C@@H]1OC(=O)c1cc(O)c(O)c(O)c1)c1cc(O)c(O)c(O)c1 | – | – | – | – | – | 43.7 | – | – | 2 | 5.6 | 4.4 | 5.4 | 2.2 | 5.4 | – | – | 0.8 |
